# Measured values taken from ChEMBL document CHEMBL4706691, “Bicyclic Diazepinones as Dual Ligands of the α2δ-1 Subunit of Voltage-Gated Calcium Channels and the Norepinephrine Transporter” (J Med Chem, 2021).
# Legend:
# [1] = target: T1, Sodium-dependent noradrenaline transporter (Homo sapiens, UniProt P23975); assay: Inhibition of human NET expressed in HEK293 cells assessed as reduction in ASP+ uptake incubated for 20 mins before ASP+ addition and measured after 90 mins by scintillation counting method
# [2] = target: T1, Sodium-dependent noradrenaline transporter; assay: Displacement of [3H]-nisoxetine from human NET expressed in HEK293 cell membranes incubated for 60 mins by scintillation counting method
# [3] = target: Voltage-dependent calcium channel subunit alpha-2/delta-1 (Homo sapiens, UniProt P54289); assay: Displacement of [3H]-gabapentin from human Cav alpha2delta1 expressed in CHO-K1 cell membranes incubated for 60 mins by scintillation counting method; design: species or system Cell membrane
# Procedure, shortened: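 Nonspecific binding defined with 10 μM pregabalin. Test compounds at five concentrations in duplicate, giving Ki. Bound radioactivity collected by filtration on PEI-soaked GF/C, washed with cold 50 mM Tris-HCl, then scintillation counted.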
# [4] = target: Voltage-dependent calcium channel subunit alpha-2/delta-2 (Homo sapiens, UniProt Q9NY47); assay: Displacement of [3H]-gabapentin from human Cav alpha2delta2 expressed in HEK293 cell membranes incubated for 60 mins by scintillation counting method
# CYP2C19 = CYP2C19 (Homo sapiens, UniProt P33261); assay: Inhibition of human CYP2C19 at 1 uM relative to control; assay type: ADME
# CYP2D6 = CYP2D6 (Homo sapiens, UniProt P10635); assay: Inhibition of human CYP2D6 at 1 uM relative to control; assay type: ADME
# CYP3A4 = CYP3A4 (Homo sapiens, UniProt P08684); assay: Inhibition of human CYP3A4 at 1 uM relative to control; assay type: ADME
# CYP2C9 = CYP2C9 (Homo sapiens, UniProt P11712); assay: Inhibition of human CYP2C9 at 1 uM relative to control; assay type: ADME
# [5] = target: Voltage-gated inwardly rectifying potassium channel KCNH2 (Homo sapiens, UniProt Q12809); assay: Inhibition of human ERG
# CYP1A2 = target: T2, CYP1A2 (Homo sapiens, UniProt P05177); assay: Inhibition of human CYP1A2 at 1 uM relative to control; assay type: ADME
# T2 sequence (P05177 whole entry): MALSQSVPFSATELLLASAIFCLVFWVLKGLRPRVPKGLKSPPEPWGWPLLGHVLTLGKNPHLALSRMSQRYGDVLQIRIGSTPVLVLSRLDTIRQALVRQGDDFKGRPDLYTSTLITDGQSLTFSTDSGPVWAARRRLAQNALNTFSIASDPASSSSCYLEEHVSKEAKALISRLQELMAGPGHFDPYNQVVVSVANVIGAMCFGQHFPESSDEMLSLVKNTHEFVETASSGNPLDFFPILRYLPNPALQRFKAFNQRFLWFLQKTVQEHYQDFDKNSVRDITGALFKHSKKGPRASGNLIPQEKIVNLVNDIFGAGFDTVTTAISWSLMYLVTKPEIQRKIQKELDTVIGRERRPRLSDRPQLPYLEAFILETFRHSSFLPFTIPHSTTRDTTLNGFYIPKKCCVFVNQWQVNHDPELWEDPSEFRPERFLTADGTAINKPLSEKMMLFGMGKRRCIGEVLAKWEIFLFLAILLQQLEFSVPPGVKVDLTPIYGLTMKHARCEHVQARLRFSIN
# [6] = Intrinsic clearance in rat liver microsomes
# [7] = Intrinsic clearance in human liver microsomes
# Voltage-gated inwardly rectifying potassium channel KCNH2, sequence (Q12809 whole entry): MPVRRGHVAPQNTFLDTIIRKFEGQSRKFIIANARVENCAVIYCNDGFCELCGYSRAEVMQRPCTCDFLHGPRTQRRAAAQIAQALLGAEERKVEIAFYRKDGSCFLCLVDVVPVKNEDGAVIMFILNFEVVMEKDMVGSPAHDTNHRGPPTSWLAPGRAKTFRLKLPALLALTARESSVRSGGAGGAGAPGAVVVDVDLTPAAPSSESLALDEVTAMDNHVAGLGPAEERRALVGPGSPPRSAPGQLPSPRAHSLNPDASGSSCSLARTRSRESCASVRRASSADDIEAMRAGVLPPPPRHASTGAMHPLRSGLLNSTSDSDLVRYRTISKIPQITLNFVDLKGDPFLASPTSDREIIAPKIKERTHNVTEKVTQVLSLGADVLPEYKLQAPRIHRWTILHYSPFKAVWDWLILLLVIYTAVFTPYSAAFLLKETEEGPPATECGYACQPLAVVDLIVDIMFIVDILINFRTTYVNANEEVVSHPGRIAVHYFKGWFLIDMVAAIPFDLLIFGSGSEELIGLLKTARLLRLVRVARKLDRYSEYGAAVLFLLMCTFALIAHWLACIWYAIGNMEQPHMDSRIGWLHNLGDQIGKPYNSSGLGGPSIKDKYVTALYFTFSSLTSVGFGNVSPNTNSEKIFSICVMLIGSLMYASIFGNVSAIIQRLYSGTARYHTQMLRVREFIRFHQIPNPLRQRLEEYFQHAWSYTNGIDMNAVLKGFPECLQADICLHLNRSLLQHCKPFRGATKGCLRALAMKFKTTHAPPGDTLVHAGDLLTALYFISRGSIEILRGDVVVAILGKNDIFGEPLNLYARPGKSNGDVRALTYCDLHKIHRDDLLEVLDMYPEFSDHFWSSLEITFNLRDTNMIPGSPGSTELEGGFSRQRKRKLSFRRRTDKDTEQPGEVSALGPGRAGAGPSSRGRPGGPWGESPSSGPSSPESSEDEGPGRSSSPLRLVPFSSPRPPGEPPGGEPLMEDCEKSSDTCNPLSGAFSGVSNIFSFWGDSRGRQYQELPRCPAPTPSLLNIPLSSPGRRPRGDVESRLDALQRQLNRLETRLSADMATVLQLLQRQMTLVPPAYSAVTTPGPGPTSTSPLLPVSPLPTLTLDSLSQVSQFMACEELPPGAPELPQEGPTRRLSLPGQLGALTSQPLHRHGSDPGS
# CYP3A4, sequence (P08684 whole entry): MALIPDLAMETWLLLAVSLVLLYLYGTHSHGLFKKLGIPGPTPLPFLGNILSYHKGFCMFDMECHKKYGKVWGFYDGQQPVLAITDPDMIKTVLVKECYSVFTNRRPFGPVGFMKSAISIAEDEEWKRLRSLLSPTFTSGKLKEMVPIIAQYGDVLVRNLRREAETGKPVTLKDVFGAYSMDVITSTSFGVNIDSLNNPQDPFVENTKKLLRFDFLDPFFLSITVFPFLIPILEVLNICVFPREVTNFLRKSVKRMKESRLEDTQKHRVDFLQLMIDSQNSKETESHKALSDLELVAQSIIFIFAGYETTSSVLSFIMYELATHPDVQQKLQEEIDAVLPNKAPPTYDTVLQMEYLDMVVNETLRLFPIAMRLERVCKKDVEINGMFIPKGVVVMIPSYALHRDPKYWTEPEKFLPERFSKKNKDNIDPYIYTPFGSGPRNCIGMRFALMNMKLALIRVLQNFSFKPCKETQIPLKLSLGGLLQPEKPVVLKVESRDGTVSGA
# CYP2D6, sequence (P10635 whole entry): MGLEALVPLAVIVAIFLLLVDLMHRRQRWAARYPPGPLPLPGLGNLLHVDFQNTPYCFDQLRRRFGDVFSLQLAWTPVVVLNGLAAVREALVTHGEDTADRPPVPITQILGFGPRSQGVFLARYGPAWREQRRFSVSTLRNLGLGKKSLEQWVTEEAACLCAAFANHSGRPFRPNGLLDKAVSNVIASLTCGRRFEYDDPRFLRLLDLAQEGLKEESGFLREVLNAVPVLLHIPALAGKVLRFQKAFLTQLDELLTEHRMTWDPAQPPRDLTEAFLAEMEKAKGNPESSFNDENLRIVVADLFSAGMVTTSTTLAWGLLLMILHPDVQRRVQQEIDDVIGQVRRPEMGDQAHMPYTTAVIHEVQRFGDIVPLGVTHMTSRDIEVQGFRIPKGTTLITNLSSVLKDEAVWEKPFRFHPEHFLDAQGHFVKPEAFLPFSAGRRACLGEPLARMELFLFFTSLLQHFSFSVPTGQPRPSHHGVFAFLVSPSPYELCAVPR
# CYP2C19, sequence (P33261 whole entry): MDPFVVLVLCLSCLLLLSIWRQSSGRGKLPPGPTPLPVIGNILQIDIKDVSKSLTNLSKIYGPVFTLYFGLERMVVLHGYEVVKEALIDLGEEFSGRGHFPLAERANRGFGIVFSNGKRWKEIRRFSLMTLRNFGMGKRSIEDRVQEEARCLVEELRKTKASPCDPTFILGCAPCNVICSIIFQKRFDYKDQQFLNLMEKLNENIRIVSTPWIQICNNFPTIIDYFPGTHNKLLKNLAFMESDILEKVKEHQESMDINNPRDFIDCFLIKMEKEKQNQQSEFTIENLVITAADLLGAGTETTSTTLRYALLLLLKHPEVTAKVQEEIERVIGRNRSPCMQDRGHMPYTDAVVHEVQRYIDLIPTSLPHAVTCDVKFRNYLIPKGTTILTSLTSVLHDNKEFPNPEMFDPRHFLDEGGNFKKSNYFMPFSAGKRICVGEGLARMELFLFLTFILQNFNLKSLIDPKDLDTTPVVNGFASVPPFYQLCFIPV
# T1 sequence (P23975 whole entry): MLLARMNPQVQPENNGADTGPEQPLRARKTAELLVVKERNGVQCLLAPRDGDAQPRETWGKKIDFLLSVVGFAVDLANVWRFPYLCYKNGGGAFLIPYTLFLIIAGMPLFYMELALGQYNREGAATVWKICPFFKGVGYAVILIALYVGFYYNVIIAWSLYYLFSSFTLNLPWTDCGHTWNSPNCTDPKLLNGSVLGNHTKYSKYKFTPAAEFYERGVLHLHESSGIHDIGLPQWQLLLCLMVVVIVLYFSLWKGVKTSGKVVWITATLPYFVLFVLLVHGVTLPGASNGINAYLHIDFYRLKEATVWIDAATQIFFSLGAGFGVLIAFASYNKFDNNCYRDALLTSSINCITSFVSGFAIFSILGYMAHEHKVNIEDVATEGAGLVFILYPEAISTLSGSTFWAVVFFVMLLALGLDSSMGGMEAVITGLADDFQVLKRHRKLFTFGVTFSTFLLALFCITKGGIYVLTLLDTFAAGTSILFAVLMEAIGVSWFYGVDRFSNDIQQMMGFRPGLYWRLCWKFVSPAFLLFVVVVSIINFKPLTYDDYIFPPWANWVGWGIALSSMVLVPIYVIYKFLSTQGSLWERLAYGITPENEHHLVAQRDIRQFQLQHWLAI
# Voltage-dependent calcium channel subunit alpha-2/delta-2, sequence (Q9NY47 19-1001 limits assumed): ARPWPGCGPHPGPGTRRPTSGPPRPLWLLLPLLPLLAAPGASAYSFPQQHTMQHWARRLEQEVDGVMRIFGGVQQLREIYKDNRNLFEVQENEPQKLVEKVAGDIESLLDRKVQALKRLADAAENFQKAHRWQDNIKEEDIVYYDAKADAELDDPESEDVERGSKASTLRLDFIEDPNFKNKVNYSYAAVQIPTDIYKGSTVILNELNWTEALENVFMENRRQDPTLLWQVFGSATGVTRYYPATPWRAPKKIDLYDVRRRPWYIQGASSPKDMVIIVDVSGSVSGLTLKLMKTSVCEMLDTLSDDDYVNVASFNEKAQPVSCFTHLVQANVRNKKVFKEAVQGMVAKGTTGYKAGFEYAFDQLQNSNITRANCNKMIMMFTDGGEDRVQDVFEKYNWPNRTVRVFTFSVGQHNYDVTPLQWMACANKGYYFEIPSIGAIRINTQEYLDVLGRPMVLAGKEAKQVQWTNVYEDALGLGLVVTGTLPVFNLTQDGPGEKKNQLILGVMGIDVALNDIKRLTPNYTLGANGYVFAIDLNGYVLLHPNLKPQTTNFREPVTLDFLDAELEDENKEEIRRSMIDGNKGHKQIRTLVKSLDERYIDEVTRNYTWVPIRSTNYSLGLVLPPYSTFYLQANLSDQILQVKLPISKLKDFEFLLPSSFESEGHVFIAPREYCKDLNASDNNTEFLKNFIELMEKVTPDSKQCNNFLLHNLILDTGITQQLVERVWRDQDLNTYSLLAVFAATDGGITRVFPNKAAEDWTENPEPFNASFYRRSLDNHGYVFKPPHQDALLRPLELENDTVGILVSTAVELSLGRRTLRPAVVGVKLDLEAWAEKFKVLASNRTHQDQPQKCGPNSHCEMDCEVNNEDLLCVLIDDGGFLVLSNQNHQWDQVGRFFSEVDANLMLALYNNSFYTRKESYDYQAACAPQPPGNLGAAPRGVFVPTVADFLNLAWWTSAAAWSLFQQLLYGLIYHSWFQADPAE
# Voltage-dependent calcium channel subunit alpha-2/delta-2, sequence (Q9NY47 1002-1150 limits assumed): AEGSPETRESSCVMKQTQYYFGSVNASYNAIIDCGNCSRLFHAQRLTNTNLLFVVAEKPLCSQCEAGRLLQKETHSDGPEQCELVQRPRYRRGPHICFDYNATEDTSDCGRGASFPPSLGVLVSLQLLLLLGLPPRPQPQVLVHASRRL
# CYP2C9, sequence (P11712 whole entry): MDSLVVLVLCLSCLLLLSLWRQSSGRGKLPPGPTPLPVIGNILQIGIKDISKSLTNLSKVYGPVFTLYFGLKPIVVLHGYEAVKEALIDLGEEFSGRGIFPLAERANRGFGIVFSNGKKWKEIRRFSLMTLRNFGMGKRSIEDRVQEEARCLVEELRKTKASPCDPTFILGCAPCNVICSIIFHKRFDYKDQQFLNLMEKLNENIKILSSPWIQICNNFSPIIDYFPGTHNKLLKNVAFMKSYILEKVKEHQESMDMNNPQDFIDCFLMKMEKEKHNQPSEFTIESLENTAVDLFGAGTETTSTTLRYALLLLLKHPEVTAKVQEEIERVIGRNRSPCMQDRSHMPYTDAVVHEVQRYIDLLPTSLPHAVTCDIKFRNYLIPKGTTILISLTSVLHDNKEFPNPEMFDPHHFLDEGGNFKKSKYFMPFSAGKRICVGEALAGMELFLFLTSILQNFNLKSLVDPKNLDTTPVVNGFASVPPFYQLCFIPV
smiles,measurement,setting,value
CCNc1ncc2c(n1)N1CCC[C@H]1CN(c1cccc(-c3noc(C)n3)c1)C2=O,IC50,[1],> 10 µM
same,Ki,[2],> 10 µM
same,Ki,[3],0.011 µM
same,Ki,[4],2.15 µM
CNc1ncc2c(n1)N(C)CCN(c1cccc(-c3nnc(C)o3)c1)C2=O,IC50,[1],> 10 µM
same,Ki,[2],> 10 µM
same,Ki,[3],0.244 µM
same,Ki,[4],> 10 µM
CNCC[C@H](Oc1cccc(N2CCN(C)c3nc(N)ncc3C2=O)c1)c1cccs1,inhibition at 1 µM,CYP2C19,< 50%
same,inhibition at 1 µM,CYP2D6,< 50%
same,inhibition at 1 µM,CYP3A4,< 50%
same,inhibition at 1 µM,CYP2C9,< 50%
same,IC50,[5],> 10 µM
same,inhibition at 1 µM,CYP1A2,< 50%
CNCC[C@@H](Oc1cccc(N2CCN(C)CCC2=O)c1)c1cccs1,Ki,[3],0.606 µM
CNCCC(Oc1cccc(N2CCN(C)c3cccnc3C2=O)c1)c1cccs1 (stereo not drawn),Ki,[3],1.25 µM
CNCCC(Oc1cccc(N2CCN(C)c3cnccc3C2=O)c1)c1cccs1 (stereo not drawn),Ki,[3],0.208 µM
CCNc1ncc2c(n1)N(C)CCN(c1ccccc1OC(CCNC)c1ccccc1)C2=O (stereo not drawn),IC50,[1],> 10 µM
same,Ki,[2],> 10 µM
same,Ki,[3],3.49 µM
CCNc1ncc2c(n1)N1CCC[C@@H]1CN(c1cccc(OC(CCNC)c3ccccc3)c1)C2=O (stereo partly drawn),Ki,[3],0.187 µM
CNCC[C@H](Oc1cccc(N2CCN(C)CCC2=O)c1)c1cccs1,Ki,[3],2.8 µM
CCN(C)c1ncc2c(n1)N(C)CCN(c1cccc(-c3nnc(C)o3)c1)C2=O,IC50,[1],> 10 µM
same,Ki,[2],> 10 µM
same,Ki,[3],> 10 µM
CCNc1ncc2c(n1)N1CCC[C@H]1CN(c1cccc(OC(CCNC)c3ccccc3)c1)C2=O (stereo partly drawn),Ki,[3],0.336 µM
CCNc1ncc2c(n1)N(C)CCN(c1cccc(-c3nnc(C)o3)c1)C2=O,IC50,[1],> 10 µM
same,inhibition at 1 µM,CYP2C19,< 50%
same,Ki,[2],> 10 µM
same,inhibition at 1 µM,CYP2D6,< 50%
same,inhibition at 1 µM,CYP3A4,< 50%
same,Ki,[3],0.081 µM
same,Ki,[4],2.97 µM
same,microsomal CLint,[6],< 5 µL/min/mg
same,microsomal CLint,[7],< 5 µL/min/mg
same,inhibition at 1 µM,CYP2C9,< 50%
same,IC50,[5],> 10 µM
same,inhibition at 1 µM,CYP1A2,< 50%
CNCCC(Oc1cccc(N2CCN(C)c3ccccc3C2=O)c1)c1cccs1 (stereo not drawn),Ki,[3],0.833 µM
CCNc1ncc(C(=O)N(C)c2cccc(OC(CCNC)c3ccccc3)c2)cn1 (stereo not drawn),IC50,[1],> 10 µM
same,Ki,[2],> 10 µM
same,Ki,[3],> 10 µM
CSc1ncc2c(n1)N(C)CCN(c1cccc(-c3nnc(C)o3)c1)C2=O,IC50,[1],> 10 µM
same,Ki,[2],> 10 µM
same,Ki,[3],> 10 µM
same,Ki,[4],> 10 µM
CCNc1ncc2c(n1)N(CC)CCN(c1cccc(-c3nnc(C)o3)c1)C2=O,IC50,[1],> 10 µM
same,Ki,[2],> 10 µM
same,Ki,[3],0.178 µM
COCCNc1ncc2c(n1)N(C)CCN(c1cccc(-c3nnc(C)o3)c1)C2=O,IC50,[1],> 10 µM
same,Ki,[2],> 10 µM
same,Ki,[3],> 10 µM
CNCC[C@H](Oc1cccc(N2CCN(C)c3ncccc3C2=O)c1)c1cccs1,inhibition at 1 µM,CYP2C19,< 50%
same,inhibition at 1 µM,CYP2D6,< 50%
same,inhibition at 1 µM,CYP3A4,< 50%
same,inhibition at 1 µM,CYP2C9,< 50%
same,IC50,[5],> 10 µM
same,inhibition at 1 µM,CYP1A2,< 50%
CCNc1ncc2c(n1)N(C)CCN(c1cccc(-c3nnc(C)o3)c1)C2,IC50,[1],> 10 µM
same,Ki,[2],> 10 µM
same,Ki,[3],1.03 µM
CCNc1ncc2c(n1)N(C)CCN(c1ccccc1COC(CCNC)c1ccccc1)C2=O (stereo not drawn),IC50,[1],> 10 µM
same,Ki,[2],> 10 µM
same,Ki,[3],> 10 µM
CC(C)C[C@H](CN)CC(=O)O [PREGABALIN],IC50,[1],> 10 µM
same,Ki,[2],> 10 µM
same,Ki,[3],0.019 µM
same,Ki,[4],0.099 µM
